A selection: hits, their analogues and other compounds. The true share with any hit is near 2.3%.
TRPC4 potent – positive allosteric modulators of TRPC4, primary screen, cell-based, mouse TRPC4beta, HEK293 mu-opioid, Fluo-4 calcium; actives 0.42% (n = 310,000); B-score at 10 µM; DAMGO EC20, Fluo-4 Ca2+ flux; active compounds read high; Short transient receptor potential channel 4 (Mus musculus), Q9QUQ5;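 active means B-score of calcium response area above 5 SD of library B-scores, with initial fluorescence ratio within 5 SD of library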;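 further: B-score of integrated fluorescence ratio over time as area under calcium response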
TRPC6 act – mouse TRPC6 channel activators, primary screen, cell-based, HEK293, membrane potential dye | HEK293-TRPC6 membrane potential dye fluorescence; active compounds read high | B-score at 10 µM | actives 0.13% (n = 310,000) | AID 2550, 2010;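 active means B-score of the integrated fluorescence ratio above library mean plus 3 SD, and starting fluorescence ratio within library mean plus 5 SD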;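 further: higher score means more depolarization so channel activation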
Target sequence (Q61143 whole entry, looked up): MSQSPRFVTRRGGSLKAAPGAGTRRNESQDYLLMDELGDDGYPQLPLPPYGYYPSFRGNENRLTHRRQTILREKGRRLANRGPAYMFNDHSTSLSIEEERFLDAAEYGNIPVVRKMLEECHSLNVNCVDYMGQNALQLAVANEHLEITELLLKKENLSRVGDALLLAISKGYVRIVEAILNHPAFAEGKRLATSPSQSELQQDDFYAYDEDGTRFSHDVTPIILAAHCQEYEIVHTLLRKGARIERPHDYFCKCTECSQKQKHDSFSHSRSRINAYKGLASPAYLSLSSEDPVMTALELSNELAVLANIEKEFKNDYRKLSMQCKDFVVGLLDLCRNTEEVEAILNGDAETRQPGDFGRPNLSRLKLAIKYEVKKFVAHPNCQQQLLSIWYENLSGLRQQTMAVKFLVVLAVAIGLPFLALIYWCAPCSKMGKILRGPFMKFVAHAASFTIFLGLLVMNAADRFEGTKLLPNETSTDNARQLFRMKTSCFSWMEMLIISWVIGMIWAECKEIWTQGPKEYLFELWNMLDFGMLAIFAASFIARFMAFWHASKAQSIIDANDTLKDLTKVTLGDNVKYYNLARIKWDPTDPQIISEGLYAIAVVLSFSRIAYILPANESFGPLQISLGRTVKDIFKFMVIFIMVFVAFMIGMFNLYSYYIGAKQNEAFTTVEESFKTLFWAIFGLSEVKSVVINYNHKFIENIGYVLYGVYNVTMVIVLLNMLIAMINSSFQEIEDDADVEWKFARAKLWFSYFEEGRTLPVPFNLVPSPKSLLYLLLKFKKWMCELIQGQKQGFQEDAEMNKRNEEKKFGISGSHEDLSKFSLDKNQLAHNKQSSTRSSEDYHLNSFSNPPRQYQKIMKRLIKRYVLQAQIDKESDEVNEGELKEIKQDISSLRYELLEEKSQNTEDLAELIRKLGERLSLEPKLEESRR
TRPC4 agonist – activators of mouse TRPC4 channel, primary screen, Fluo4 calcium, HEK293 TRPC4beta/mu-opioid cells | Short transient receptor potential channel 4 (Mus musculus), Q9QUQ5 | Fluo4 calcium fluorescence; active compounds read high | B-score at 10 µM | actives 0.49% (n = 310,000);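 active means B-score above 5 SD of library B-scores, and initial fluorescence ratio not above library mean plus 5 SD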;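 further: positive B-score marks a calcium rise read as TRPC4 activation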
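System – HEK293 cells stably co-expressing mouse TRPC4beta and mu-opioid receptor · Signal – Fluo4 calcium-sensitive dye fluorescence, kinetic, 1 Hz baseline · Benchmarks – buffer (low) and maximal DAMGO (high) · Read-out – B score of integrated fluorescence ratio per well · Incubation – dye loading 45 min room temperature, 110 s kinetic read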
TRPC4 inh – inhibitors of mouse TRPC4 channel, primary screen, Fluo4 calcium, HEK293 TRPC4beta/mu-opioid cells | actives 0.39% (n = 300,000) | DAMGO-evoked Fluo4 calcium flux; active compounds read low | AID 2247, 2010 | Short transient receptor potential channel 4 (Mus musculus), Q9QUQ5 | B-score at 10 µM;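 active means B-score over 3 SD under the library average, no early fluorescence shift, positive overall ratio signal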
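Assay system – HEK293 line stably carrying TRPC4beta and mu-opioid receptor · Doses – single dose · Detection – Fluo4 calcium-dye fluorescence, kinetic read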
TRPC6 inh – mouse TRPC6 channel inhibitors, primary screen, cell-based, HEK293, membrane potential dye; Short transient receptor potential channel 6 (Mus musculus), Q61143; ACh-evoked depolarization; active compounds read low; B-score at 10 µM; actives 1.1% (n = 310,000); AID 2553, 2010;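 active means B-score under library mean minus 3 SD, initial fluorescence not abnormally high, positive integrated signal ratio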;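 further: B-score derived from integrated fluorescence ratio over the kinetic read; more negative B-score means stronger inhibition of depolarization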
Numbers without * were called inactive.

Results for Cc1ccc(-c2nc(SC(C)C(=O)c3c(N)n(C)c(=O)n(C)c3=O)n[nH]2)cc1 (configuration not stated) ?
TRPC4 potent: inactive; TRPC6 act: inactive; TRPC4 agonist: inactive; TRPC4 inh: inactive; TRPC6 inh: inactive

What do the screens show for `Cc1c(C(=O)NCCc2ccccc2)oc2ccccc12`?
TRPC4 potent: 22*; TRPC6 act: inactive; TRPC4 agonist: inactive; TRPC4 inh: inactive; TRPC6 inh: inactive

What do the screens show for `c1ccc(CN2CCC(Nc3nc(-c4ccccc4)nc4ccccc34)CC2)cc1`?
TRPC4 potent: inactive; TRPC6 act: inactive; TRPC4 agonist: inactive; TRPC4 inh: inactive; TRPC6 inh: -6.58*

How did CCOc1cccc(CNCCO)c1OCc1ccc(Cl)cc1 do in these assays?
TRPC4 potent: inactive; TRPC6 act: inactive; TRPC4 agonist: inactive; TRPC4 inh: -7*; TRPC6 inh: inactive

What do the screens show for `CN1CCN(C(=O)C23CC4CC(C)(CC(C)(C4)C2)C3)CC1`?
TRPC4 potent: inactive; TRPC6 act: inactive; TRPC4 agonist: inactive; TRPC4 inh: -6*; TRPC6 inh: inactive

What do the screens show for `CCCCc1cc(=O)oc2cc(C)cc(OCC(=O)NC(Cc3ccc(Cl)cc3)C(=O)O)c12` (configuration not stated)?
TRPC4 potent: inactive; TRPC6 act: inactive; TRPC4 agonist: inactive; TRPC4 inh: inactive; TRPC6 inh: inactive

How did Cc1nc2ccccc2n1CC(O)COc1ccc(Br)cc1 (configuration not stated) do in these assays?
TRPC4 potent: inactive; TRPC6 act: inactive; TRPC4 agonist: inactive; TRPC4 inh: inactive; TRPC6 inh: inactive

How did COc1ccc(CCNS(=O)(=O)CCNC(=O)c2ccc(OC)cc2)cc1 do in these assays?
TRPC4 potent: inactive; TRPC6 act: inactive; TRPC4 agonist: inactive; TRPC4 inh: inactive; TRPC6 inh: inactive

Results for CCCc1cc(-c2n[nH]c(=S)n2CC(C)C)cs1 ?
TRPC4 potent: 13*; TRPC6 act: inactive; TRPC4 agonist: inactive; TRPC4 inh: inactive; TRPC6 inh: inactive

How did O=C(CN1CC[n+]2c(-c3cccs3)csc21)c1ccc(Br)cc1 do in these assays?
TRPC4 potent: inactive; TRPC6 act: inactive; TRPC4 agonist: inactive; TRPC4 inh: inactive; TRPC6 inh: -5.01*

How did O=C(NCC1CCCO1)c1onc(CSc2ccc(F)c(F)c2)c1C(=O)O (configuration not stated) do in these assays?
TRPC4 potent: inactive; TRPC6 act: inactive; TRPC4 agonist: inactive; TRPC4 inh: inactive; TRPC6 inh: inactive

Results for COc1cc(/C=C/C(=O)N2CC(C)OC(C)C2)cc(OC)c1OC (configuration not stated) ?
TRPC4 potent: inactive; TRPC6 act: inactive; TRPC4 agonist: inactive; TRPC4 inh: inactive; TRPC6 inh: inactive

What do the screens show for `Cc1cccc(OCCCc2c(C)n[nH]c2C)c1`?
TRPC4 potent: inactive; TRPC6 act: inactive; TRPC4 agonist: inactive; TRPC4 inh: -6*; TRPC6 inh: inactive

What do the screens show for `CC1CCc2nc(NC(=O)CN3CCN(Cc4ccc5c(c4)OCO5)CC3)sc2C1` (configuration not stated)?
TRPC4 potent: inactive; TRPC6 act: inactive; TRPC4 agonist: inactive; TRPC4 inh: -6*; TRPC6 inh: inactive

How did O=C(NC1CCCC1)c1cc2cc(Br)ccc2o1 do in these assays?
TRPC4 potent: inactive; TRPC6 act: inactive; TRPC4 agonist: inactive; TRPC4 inh: inactive; TRPC6 inh: inactive

How did COc1ccc(CN2C(=NC(=O)C3CCCO3)SC3CS(=O)(=O)CC32)cc1 (configuration not stated) do in these assays?
TRPC4 potent: inactive; TRPC6 act: inactive; TRPC4 agonist: inactive; TRPC4 inh: inactive; TRPC6 inh: inactive

Results for CS(=O)(=O)N1CCN(c2ccccc2NC(=O)c2ccc(Cl)cc2)CC1 ?
TRPC4 potent: inactive; TRPC6 act: inactive; TRPC4 agonist: inactive; TRPC4 inh: inactive; TRPC6 inh: inactive

Results for Cc1nnc(NC(=O)C2CSC3(C)CCC(=O)N23)s1 (configuration not stated) ?
TRPC4 potent: inactive; TRPC6 act: inactive; TRPC4 agonist: inactive; TRPC4 inh: inactive; TRPC6 inh: inactive

Results for C=CCSc1nc2c(c(=O)[nH]c(=O)n2C)n1C/C=C(/C)Cl ?
TRPC4 potent: inactive; TRPC6 act: inactive; TRPC4 agonist: inactive; TRPC4 inh: -7*; TRPC6 inh: inactive

What do the screens show for `Cc1nn(C)cc1C(C(=O)NC1CCCCC1)N(C(=O)Cc1cccs1)c1ccc(C(C)C)cc1` (configuration not stated)?
TRPC4 potent: inactive; TRPC6 act: inactive; TRPC4 agonist: 44*; TRPC4 inh: inactive; TRPC6 inh: inactive

How did COC(C(=O)NNC(=O)CCc1ccccc1)c1ccccc1 (configuration not stated) do in these assays?
TRPC4 potent: inactive; TRPC6 act: inactive; TRPC4 agonist: inactive; TRPC4 inh: inactive; TRPC6 inh: inactive

How did COc1ccc(-c2nn(-c3ccccc3)cc2C(=O)N2c3ccc(C)cc3C3CN(C)CCC32)cc1 (configuration not stated) do in these assays?
TRPC4 potent: 15*; TRPC6 act: inactive; TRPC4 agonist: inactive; TRPC4 inh: inactive; TRPC6 inh: inactive

Results for COCCn1nnnc1C(c1cccc(OC)c1OC)N1CCN(C2CCCCC2)CC1 (configuration not stated) ?
TRPC4 potent: inactive; TRPC6 act: inactive; TRPC4 agonist: inactive; TRPC4 inh: -6*; TRPC6 inh: inactive

How did Cn1ccnc1SCC(=O)N(C1CCCCC1)C1CCCCC1 do in these assays?
TRPC4 potent: inactive; TRPC6 act: inactive; TRPC4 agonist: inactive; TRPC4 inh: inactive; TRPC6 inh: inactive

How did COc1ccc2c(c1)c(C(=O)CN1CCN(c3ccccc3)CC1)c(C)n2C do in these assays?
TRPC4 potent: inactive; TRPC6 act: inactive; TRPC4 agonist: inactive; TRPC4 inh: inactive; TRPC6 inh: inactive

How did Cc1cc(/C=c2\sc3nc4ccccc4n3c2=O)c(C)n1-c1ccc(C(=O)O)cc1 do in these assays?
TRPC4 potent: inactive; TRPC6 act: inactive; TRPC4 agonist: inactive; TRPC4 inh: inactive; TRPC6 inh: inactive

Results for Cc1nc(-c2ccc(C(=O)Nc3cccc(Br)c3)cc2)cs1 ?
TRPC4 potent: inactive; TRPC6 act: inactive; TRPC4 agonist: inactive; TRPC4 inh: inactive; TRPC6 inh: inactive

How did CC(=O)N1CCN(Cc2nc(C(c3ccccc3)c3ccccc3)no2)CC1 do in these assays?
TRPC4 potent: inactive; TRPC6 act: inactive; TRPC4 agonist: inactive; TRPC4 inh: inactive; TRPC6 inh: inactive

Results for O=[N+]([O-])c1ccc(CN2CCN(c3nc4ccccc4s3)CC2)cc1 ?
TRPC4 potent: 19*; TRPC6 act: inactive; TRPC4 agonist: inactive; TRPC4 inh: inactive; TRPC6 inh: inactive

How did CS(=O)(=O)N1CCN(c2ccccc2NC(=O)CSc2ccc(Cl)cc2)CC1 do in these assays?
TRPC4 potent: 10*; TRPC6 act: inactive; TRPC4 agonist: inactive; TRPC4 inh: inactive; TRPC6 inh: inactive
